Results reported in PubChem BioAssay AID561 (The Scripps Research Institute Molecular Screening Center, 2006).
The campaign covered roughly 65,000 compounds. About 280 (0.43%) were called active. Only a selection was taken, and actives are over-represented in it overall. Unmarked numbers belong to inactive results.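 How the source made its calls: active means inhibition above the mean of all tested compounds plus 3 SD (cut at about 52% in these data); inactive means the rest.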

What follows are molecules tested against Nuclear receptor ROR-alpha (Homo sapiens) (UniProt P35398) (assay: inhibitors of orphan receptor RORA, primary screen, cell-based, luminescence (AID 561;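 further: 0% = RORA-transfected cells with DMSO and 100% = mock-transfected cells lacking RORA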)). Settings: CHO-K1 Gal4-RORA LBD luciferase reporter, at 10 µM, active compounds read high.
Summary of the method: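 Material: transiently transfected CHO-K1 cells, Gal4-DBD/human RORA-LBD fusion plus 5xGal4-luciferase reporter; doses: single concentration per compound, 10 µM final; incubation: 20 h at 37 °C; detection: luminescence from basal luciferase reporter expression; read-out: % inhibition of basal luciferase versus +RORA/-RORA DMSO controls; replication: tested once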

Nuclear receptor ROR-alpha (Homo sapiens), sequence (P35398 whole entry, looked up, the tested form may be a part): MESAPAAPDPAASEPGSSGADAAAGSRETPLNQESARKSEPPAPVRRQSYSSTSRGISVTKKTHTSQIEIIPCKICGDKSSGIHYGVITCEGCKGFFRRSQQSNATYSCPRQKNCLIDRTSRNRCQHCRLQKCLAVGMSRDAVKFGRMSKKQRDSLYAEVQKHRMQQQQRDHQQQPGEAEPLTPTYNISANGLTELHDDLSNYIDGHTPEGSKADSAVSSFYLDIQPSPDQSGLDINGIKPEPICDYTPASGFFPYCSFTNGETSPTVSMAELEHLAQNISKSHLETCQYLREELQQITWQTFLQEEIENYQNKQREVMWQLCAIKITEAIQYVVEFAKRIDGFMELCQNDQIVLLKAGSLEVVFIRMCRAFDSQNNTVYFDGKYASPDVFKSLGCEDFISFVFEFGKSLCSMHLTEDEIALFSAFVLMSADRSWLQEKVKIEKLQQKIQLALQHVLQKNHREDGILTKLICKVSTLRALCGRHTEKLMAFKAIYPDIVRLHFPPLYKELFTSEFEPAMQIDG

SMILES | inhibition
Cc1ccccc1CSc1nnc(-c2cccnc2)n1N | 7.1%
CN(C)c1cc(N)c2ccccc2n1 (tested in a mixture with another compound) | -3.2%
O=C1c2oc3ccccc3c(=O)c2C(c2cccc(O)c2)N1c1ccccn1 (centres undefined) | -9.5%
C(=C\c1ccccc1)/CSc1nnc(-c2cccnc2)n1Cc1ccco1 | -2.8%
CC1CN(C(=O)CN2C(=O)NC(C)(c3ccccc3)C2=O)CC(C)O1 (centres undefined) | 11.6%
Cc1ccc(F)cc1NC(=O)Cc1nn(C)c(=O)c2ccccc12 | 53.5% (active)
Cc1ccnc(N2CCCC(C(=O)Nc3cc(F)ccc3C)C2)n1 (centres undefined) | 5.7%
CC1(C)CC(CCC(=O)Nc2ccccc2Cl)C(=O)O1 (centres undefined) | 6.6%
Cn1c(=NC(=O)c2ccco2)sc2cccc(F)c21 | -61.5%
O=c1c2cc3c(=O)n(CC4CCCO4)c(=O)c3cc2c(=O)n1CC1CCCO1 (centres undefined) | 5.9%
CC(C)OCCCNc1ncnc2c1[nH]c1ccc(F)cc12 | 75.5% (active)
COc1ccccc1NC(=O)c1ccc(C)s1 | -48.9%
COCCCNC(=O)C1CC(=O)N(c2ccc(C)cc2)C1 (centres undefined) | -6.1%
CC(=O)Nc1ccn(Cc2c(F)cccc2Cl)n1 | -27.2%
CC(C)Cc1cc(C(=O)NCCc2ccccc2)no1 | -23.2%
COc1ccc(-n2ncc3c(N4CCCc5ccccc54)ncnc32)cc1 | -50.2%
CCC1(C)Cc2c(sc3nc4n(c(=O)c23)CCCS4)CO1 (centres undefined) | -15.7%
O=C(Cc1c(F)cccc1Cl)N1CCN(C(=O)c2ccco2)CC1 | 14.5%
CCS(=O)(=O)N1CCCC(C(=O)NCc2ccc(C)cc2)C1 (centres undefined) | 5.2%
Cc1cccc(OCc2nnc(SCc3nc4cc(C(F)(F)F)ccc4c(=O)[nH]3)o2)c1 | 16.5%
O=C(NCc1ccccn1)c1c(O)c2c([nH]c1=O)CCCC2 | 9.5%
O=C(Nc1ccc2c(c1)OCO2)C1CC(c2c(F)cccc2Cl)=NO1 (centres undefined) | -2.1%
O=C(NCCN1CCOCC1)c1ccc2c(c1)ncn2C1CCCC1 | -3.7%
Cc1ccc(NC(=O)NCC(c2cccnc2)N2CCOCC2)cc1 (centres undefined) | 20.8%
Cc1ccc(CNC(=O)C2CCCN(S(C)(=O)=O)C2)cc1 (centres undefined) | -3.7%

SMILES | inhibition
COC(=O)c1sc(NC(=O)c2csc3c2CCCC3)nc1C | -33.7%
Cc1ccc(S(=O)(=O)Nc2ccc3ncccc3c2)cc1 | 56.7% (active)
CC(C)n1c(SCC(=O)Nc2ccccc2N2CCCCC2)nc2c1c(=O)n(C)c(=O)n2C | 18.7%
C#CCNc1nc(C(C)C)nc2c1nnn2Cc1ccccc1F | -1.9%
CN(c1ccc(C(=O)NCCC2=CCCCC2)cc1)S(C)(=O)=O | -63%
CC(=O)c1ccc(NC(=O)N[C@@H](Cc2ccccc2)C(=O)O)cc1 | 16.7%
COc1cc(C(=O)Nc2oc(-c3ccccc3)c(-c3ccccc3)c2C#N)cc(OC)c1OC | -14.1%
CCSc1nc(C)nc2c1oc1ccccc12 | -1%
CSc1ccc(NC(=O)N2CC(C)OC(C)C2)cc1 (centres undefined) | 9.2%
COc1ccc(-c2nc(-c3ccccc3)no2)c(OC)c1 | 78.4% (active)
Cc1ccc(CCNC(=O)C2CCN(S(=O)(=O)N3CCCC3)CC2)cc1 | 2.2%
COC(=O)C(C)C1Sc2ccccc2NC1=O (centres undefined) | 13.2%
CCCOC(=O)c1[nH]c2c(c1C)C(=O)CC(c1cc(OC)c(OC)c(OC)c1)C2 (centres undefined) | 61.1% (active)
CNC(=O)CSc1nnnn1-c1ccc(C)cc1C | 14%
CCOC(=O)/C=c1\s/c(=C\c2ccccc2OC)c(=O)n1CC(=O)N1CCOCC1 | 3.7%
COc1ccc(OC)c(Nc2nc(-c3ccc(O)c(O)c3)cs2)c1 | 74.4% (active)
Cc1cccc2nc(CNc3ccc(F)cc3)cn12 | -1%
Cc1ccc2nc(NC(=O)C3CCN(S(=O)(=O)c4ccc5c(c4)oc(=O)n5C)CC3)sc2c1 | -2.8%
COC(=O)Cc1cc(=O)n(-c2nc3ccccc3s2)[nH]1 | 10.2%
CC(=O)Nc1ccc(S(=O)(=O)N2CCN(CCCOc3cc(C)ccc3C)CC2)cc1 | 13.3%
COc1ccc(N2CCN(C(=O)CSc3nc4cc(OC)c(OC)cc4cc3C#N)CC2)cc1 | 8.5%
C=CCn1c(C(C)NC(=O)CC)nc2ccccc21 (centres undefined) | -12.3%
NC(=O)CSC1=Nc2ccccc2C2=NC(CCC(=O)NCc3ccc(F)cc3)C(=O)N12 (centres undefined) | 17.5%
O=C(CSc1nc2ccccc2[nH]1)c1cccs1 | -56.5%
CCOC(=O)C1=C(C)NC(C)=C(C(=O)OCC)C1C1=COCCO1 | 7.2%

SMILES | inhibition
CC1CN(c2cc(=O)n(-c3cccc(Br)c3)c(=O)[nH]2)CC(C)O1 (centres undefined) | 29.5%
CCOc1ccc(S(=O)(=O)N(CC(=O)O)c2ccccc2)cc1 | 0%
CCOC(=O)CSc1nncc2ccc(OC)c(OC)c12 | 21%
Cc1cc(C)nc(N2CCN(c3ncnc4c3oc3ccccc34)CC2)n1 | 7.6%
O=C(CC1NCCNC1=O)Nc1ccc(Oc2ccccc2)cc1 (centres undefined) | -7.9%
COC(=O)Nc1ncc(CN2C(=O)c3ccccc3C2=O)s1 | 19.5%
OC(COc1ccc2ccccc2c1)CN1CCOCC1 (centres undefined) | -16.8%
CSc1cccc(NC(=O)C2CCCN2S(=O)(=O)c2ccc3c(c2)CCC(=O)N3)c1 (centres undefined) | -14%
COc1ccc(C(=O)Nc2nncs2)c(OC)c1 | -62.9%
c1ccc(Nc2nc(-c3ccncc3)cs2)nc1 | -50.9%
COc1ccc(OC)c(CN2C(=O)CCC2(C)C(=O)NC2CCCCCC2)c1 (centres undefined) | 5.2%
COc1cccc(C2/C(=C(/O)c3ccncc3)C(=O)C(=O)N2CCCN(C)C)c1 (centres undefined) | 17%
COc1ccccc1C1/C(=C(/O)c2ccc(C)cc2)C(=O)C(=O)N1Cc1ccco1 (centres undefined) | -17.5%
CCS(=O)(=O)n1nc(-c2ccc(OC)cc2)nc1SC | -52.4%
c1coc(CNc2ncnc3ccccc23)c1 | 66.3% (active)
COc1ccc(-n2ncc3c(N4CCc5ccccc54)ncnc32)cc1 | -50.3%
Cc1noc(C)c1COC(=O)Cn1c(C)nc2ccccc21 | -0.6%
O=C(CCC(=O)c1cccs1)NCc1ccccc1 | 2.2%
CCC(=O)Oc1cccc(C(=O)Nc2ccc(-c3nnc(-c4ccco4)o3)cc2)c1 | -112%
N#CC(=C1SC=CS1)c1nc(-c2ccccc2)cs1 | -59.7%
CCOC(=O)c1nc(-c2ccc3c(c2)OCO3)[nH]c1C | -66.7%
Cc1cc(C(=O)OCC(=O)NCc2ccco2)c(C)n1-c1ccccc1 | -61.4%
O=c1cc(-c2ccccc2)nc(N2CCCCC2)[nH]1 | -0.2%
CNC(=O)CN1C(=O)c2ccccc2S1(=O)=O | -15%
O=C(OC1CCOC1=O)c1ccc(-c2nc3ccccc3s2)s1 (centres undefined) | 60.6% (active)

SMILES | inhibition
CCCc1[nH]nc2c1C(c1ccc(OC)c(Cn3nc(C)c(Br)c3C)c1)C(C#N)=C(N)O2 (centres undefined) | 27.5%
COC(=O)c1ccc(C2NC(=O)NC(C)=C2C(=O)N(C)C)cc1 (centres undefined) | 29.5%
OCCCN1c2ccccc2Nc2nnc(-c3ccccc3)cc21 | -56.8%
COc1ccc(-c2cc(C(F)(F)F)nc(S(C)(=O)=O)n2)cc1OC | 60.9% (active)
O=C(CCSc1ccccc1)NCCSc1ccccn1 | -13.3%
O=C(Cc1ccccc1)n1nc(-c2ccccc2)nc1NCc1ccco1 | -8%
CCC(=O)NC(=Nc1nc2ccccc2s1)NC(=O)CC | -48.7%
COc1ccc(Nc2oc(-c3ccccc3Cl)nc2C#N)cc1 | -98.6%
CCc1c(C)sc(NC(=O)c2ccc(Br)o2)c1C(=O)OC | 3.7%
Cc1ccc(Oc2nc3ccccc3n3c(C)nnc23)cc1 | -9.5%
CC(=O)NC(Cc1ccc(F)cc1)C(=O)O (centres undefined) | 4.4%
Cc1ccc(NC(=O)c2nc[nH]c2C(=O)N2CCCCC2)c(C(=O)c2ccccc2)c1 | 24.7%
CCOC(=O)N1CCN(C(=O)C2CCN(c3ncnc4c3sc3cccc(F)c34)CC2)CC1 | 75.2% (active)
c1ccc2c(c1)OCC(CNc1ncnc3nc[nH]c13)O2 (centres undefined) | -20.2%
Cn1nnc2cc(C(=O)NCCC3=CCCCC3)ccc21 | -18%
COc1ccc(-c2noc(-c3cccc(OC)c3OC)n2)cc1OC | -89.8%
O=c1c2ccccc2oc2nc(C3CCCCC3)n(Cc3ccco3)c(=O)c12 | 2.7%
O=C(CNC(=O)c1ccco1)OCC(=O)c1ccccc1 | 10.7%
CCOc1cc(C(=S)N2CCOCC2)ccc1O | 8.5%
CCOc1cccc(-c2nn3c(-c4ccccn4)nnc3s2)c1 | -0.6%
CCOc1ccc(Nc2oc(Cc3ccccc3)nc2C#N)cc1 | -25.7%
CCOC(=O)c1ccc(NC(=O)Cn2nnc(-c3ccc(C)cc3)n2)cc1 | -41.7%
O=C(Nc1ccc(Cl)cn1)c1cnn2cccnc12 | -62%
c1ccc(-n2ncc3c2ncn2c(CSc4nc5ccccc5s4)nnc32)cc1 | 25%
